Test results taken from ChEMBL document CHEMBL1671655, “Anidulafungin is fungicidal and exerts a variety of postantifungal effects against Candida albicans, C. glabrata, C. parapsilosis, and C. krusei isolates” (2009).
In brackets after ≈: the same amount, converted by molar mass. Activity calls are given as the source filed them. No cut-off for these calls is given here. Starred links: 1 amine or outer side, 2 acyl side, 3 side chain; linkers in the order of their positions; H or OH if unused. Positions of bridges follow the written chain, without caps; N, C: chain ends. Non-standard residues stand in square brackets, D forms with d. Residues, ends and D or L forms follow the SMILES beside them. *: point of attachment. pTerphenylCO(4''-OnC5H11) = CCCCCOc1ccc(-c2ccc(-c3ccc(C(=O)*)cc3)cc2)cc1; Orn(4R-OH,5R-OH) = O=C([C@H](C[C@@H](O)[C@@H](O)N[*:3])N[*:1])[*:2]; hTyr(3S-OH,4S-OH) = N[C@H](C(=O)O)[C@H](O)[C@@H](O)c1ccc(O)cc1; Pro(3S-OH,4S-Me) = C[C@H]1CN[C@H](C(=O)O)[C@H]1O; Hyp = O=C(O)[C@@H]1C[C@@H](O)CN1

Experiments:
Candida albicans [1] = assay: Antifungal activity against Candida albicans isolate 1 coincubated with mouse J774 macrophages assessed as macrophage induced bacterial cell killing at 4 times MIC (reference value: 14 +/- 8 %); assay type: functional
Candida parapsilosis [2] = assay: Increase in susceptibility to SDS in Candida parapsilosis isolate 1 assessed as cell wall damage at 16 times MIC after 1 hr relative to control; assay type: functional, organism-based
Method in brief: (§1)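 Cells recovered 8 h after a 1-h drug exposure were grown in YPD with 1% glucose to exponential phase and adjusted to OD599 0.1. Undiluted culture and 10-fold serial dilutions were spotted onto YPD plates containing SDS (0.01 to 0.04%), then incubated 72 h at 30°C. Growth compared with unexposed control cells; triplicate.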

Nakaseomyces glabratus [3] = assay: Increase in susceptibility to SDS in Candida glabrata isolate 1 assessed as cell wall damage at 16 times MIC after 1 hr relative to control; assay type: functional, organism-based; method in brief: as §1
Candida albicans [4] = assay: Fungicidal activity against Candida albicans isolate 2 assessed as log reduction in bacterial count at MIC after drug exposure for 1 hr followed by washout measured after 48 hrs in the absence of drug by PAFE study; assay type: functional
Method in brief: (§2)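 Starting inoculum ~1 x 10^5 to 5 x 10^5 CFU/ml in MOPS-buffered RPMI 1640 (pH 7.0) with drug at multiples of the CLSI M27-A3 MIC. After 1 h at 35°C, cells washed and centrifuged three times at 1,400 x g for 10 min, then resuspended in warm drug-free RPMI. Shaken at 35°C and plated on SDA at 0–48 h; CFU counted after 48 h. Run twice per isolate; means.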

Candida albicans [5] = assay: Antifungal activity against Candida albicans isolate 1 assessed as time period for bacterial growth inhibition at 16 times MIC after 1 hr drug exposure; assay type: functional
Method in brief: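 Inoculum of about 1 x 10^5 to 5 x 10^5 CFU/ml in MOPS-buffered RPMI (pH 7.0), shaken at 35°C and exposed to drug for 1 h. Cells then washed and centrifuged three times and resuspended in drug-free warm RPMI. Samples plated on SDA at 0, 2, 4, 8, 12, 24 and 48 h, with CFU counted after 48 h at 35°C. Run twice per isolate; values are means.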

Candida parapsilosis [6] = assay: Inhibition of Candida parapsilosis isolate A adherence to human buccal epithelial cells at 4 times MIC after 1 hr by adherence assay relative to control; assay type: functional, Epithelial cell
Method in brief: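 Candida collected 8 h after a 1-h 4x MIC pulse and washout were grown on SDA for 24 h at 35°C. Buccal epithelial cells were pooled from three donors and washed in PBS. Cells (1 x 10^5/ml) were mixed 1:1 by volume with Candida (1 x 10^6/ml) and shaken 1 h at 37°C. Mixtures were filtered, washed, and Gram-stained, and Candida were counted per 100 epithelial cells. Run in duplicate on ≥2 occasions; Student's t test against unexposed controls.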

Candida parapsilosis [7] = assay: Antifungal activity against Candida parapsilosis isolate A coincubated with mouse J774 macrophages assessed as macrophage induced bacterial cell killing at 4 times MIC (reference value: 19 +/- 9 %); assay type: functional
Candida albicans [8] = assay: Fungicidal activity against Candida albicans isolate 2 assessed as log reduction in bacterial count at 16 times MIC after drug exposure for 1 hr followed by washout measured after 48 hrs in the absence of drug by PAFE study; assay type: functional; method in brief: as §2
[9] = test system: Meyerozyma guilliermondii; assay: Antifungal activity against Candida guilliermondii by NCCLS M27A broth microdilution method; assay type: functional
Pichia kudriavzevii [10] = assay: Antifungal activity against Candida krusei isolate 1 by CLSI M27-A3 broth microdilution method; assay type: functional
Method in brief: (§3)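 CLSI M27-A3 broth microdilution in RPMI 1640 buffered to pH 7.0 with MOPS. Starting inoculum 0.5 x 10^3 to 2.5 x 10^3 cells/ml, incubated at 35°C. MIC read as the lowest concentration giving >50% growth reduction versus control. Each isolate tested on at least three occasions.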

Candida parapsilosis [11] = assay: Fungicidal activity against Candida parapsilosis isolate 1 assessed as log reduction in bacterial count at MIC after 48 hrs by time-kill analysis; assay type: functional; conditions: Lodderomyces parapsilosis, isolate 1, 48 h
Method in brief: (§4)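 Isolates subcultured twice on SDA, then suspended to 0.5 McFarland and diluted into RPMI 1640 (MOPS, pH 7.0) with or without anidulafungin, giving about 1 x 10^5 to 5 x 10^5 CFU/ml. Tubes were shaken at 35°C. Samples were taken at 0, 2, 4, 8, 12, 24 and 48 h, serially diluted 10-fold, plated on SDA, and CFU counted after 48 h at 35°C. Each isolate was run twice; mean values.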

Candida parapsilosis [12] = assay: Antifungal activity against Candida parapsilosis isolate A by CLSI M27-A3 broth microdilution method; assay type: functional; conditions: Lodderomyces parapsilosis; method in brief: as §3
Nakaseomyces glabratus [13] = assay: Antifungal activity against Candida glabrata isolate 3 by CLSI M27-A3 broth microdilution method; assay type: functional; method in brief: as §3
Candida parapsilosis [14] = assay: Fungicidal activity against Candida parapsilosis isolate A assessed as log reduction in bacterial count at 16 times MIC after 48 hrs by time-kill analysis; assay type: functional; conditions: Lodderomyces parapsilosis; method in brief: as §4
Nakaseomyces glabratus [15] = assay: Increase in susceptibility to calcofluor white in Candida glabrata isolate 1 assessed as cell wall damage at 16 times MIC after 1 hr relative to control; assay type: functional, organism-based
Method in brief: (§5)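 Cells recovered 8 h after a 1-h drug exposure were grown to exponential phase in YPD with 1% glucose and adjusted to OD599 0.1. Undiluted and 10-fold serially diluted cultures were spotted onto YPD plates containing calcofluor white, then incubated at 30°C for 72 h. Growth compared with no-drug control cells; triplicate.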

Pichia kudriavzevii [16] = assay: Fungicidal activity against Candida krusei isolate ATCC 6258 assessed as log reduction in bacterial count at MIC after 48 hrs by time-kill analysis; assay type: functional; conditions: isolate ATCC 6258, 48 h
Method in brief: (§6)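 Isolates subcultured twice on SDA, suspended to 0.5 McFarland, giving ~1 x 10^5 to 5 x 10^5 CFU/ml in MOPS-buffered RPMI 1640 (pH 7.0) with or without drug at multiples of MIC (MIC by CLSI M27-A3). Tubes shaken at 35°C with continuous drug. Sampled at 0–48 h, diluted 10-fold and plated on SDA; CFU counted after 48 h at 35°C. Run twice per isolate; means.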

Candida tropicalis = assay: Antifungal activity against Candida tropicalis by NCCLS M27A broth microdilution method; assay type: functional
Candida parapsilosis [17] = assay: Antifungal activity against Candida parapsilosis isolate 1 by CLSI M27-A3 broth microdilution method; assay type: functional; conditions: Lodderomyces parapsilosis; method in brief: as §3
Nakaseomyces glabratus [18] = assay: Antifungal activity against Candida glabrata by NCCLS M27A broth microdilution method; assay type: functional
Pichia kudriavzevii [19] = assay: Antifungal activity against Candida krusei assessed as time period for bacterial regrowth inhibition after 1 hr drug exposure; assay type: functional
Candida parapsilosis [20] = assay: Fungicidal activity against Candida parapsilosis isolate 1 assessed as log reduction in bacterial count at 16 times MIC after 48 hrs by time-kill analysis; assay type: functional; conditions: Lodderomyces parapsilosis, isolate 1, 48 h; method in brief: as §6
Candida parapsilosis [21] = assay: Increase in susceptibility to calcofluor white in Candida parapsilosis isolate A assessed as cell wall damage at 16 times MIC after 1 hr relative to control; assay type: functional, organism-based
Method in brief: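 Candida given a 1-h anidulafungin pulse in MOPS-buffered RPMI 1640 (pH 7.0) at 35°C, washed three times by centrifugation, and regrown drug-free. Cells collected 8 h later, grown in YPD with 1% glucose to exponential phase, and set to OD599 0.1. Undiluted culture and 10-fold dilutions (4 µl) spotted on YPD plates with calcofluor white, then 30°C for 72 h. Triplicate; compared with no-drug cells.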

Candida albicans [22] = assay: Increase in susceptibility to calcofluor white in Candida albicans ATCC 90028 assessed as cell wall damage at 4 times MIC after 1 hr relative to control; assay type: functional, organism-based; method in brief: as §5

CCCCCOc1ccc(-c2ccc(-c3ccc(C(=O)N[C@H]4C[C@@H](O)[C@@H](O)NC(=O)[C@@H]5[C@@H](O)[C@@H](C)CN5C(=O)[C@H]([C@@H](C)O)NC(=O)[C@H]([C@H](O)[C@@H](O)c5ccc(O)cc5)NC(=O)[C@@H]5C[C@@H](O)CN5C(=O)[C@H]([C@@H](C)O)NC4=O)cc3)cc2)cc1 [ANIDULAFUNGIN] ({pTerphenylCO(4''-OnC5H11)}-[Orn(4R-OH,5R-OH)]T[Hyp][hTyr(3S-OH,4S-OH)]T[Pro(3S-OH,4S-Me)]; lactam 1-C)
inhibition (INH) (Candida albicans [1]): 37% | Activity (Candida parapsilosis [2]): Active | Activity (Nakaseomyces glabratus [3]): Active | log reduction (Candida albicans [4]): 0.86 | Time (Candida albicans [5]): 8 h | inhibition (INH) (Candida parapsilosis [6]): 69% | inhibition (INH) (Candida parapsilosis [7]): 42% | log reduction (Candida albicans [8]): 1.55 | MIC90 [9]: 2 µg/mL (≈ 1.75 µM) | MIC (Pichia kudriavzevii [10]): 0.03 µg/mL (≈ 0.0263 µM) | log reduction (Candida parapsilosis [11]): 1.65 log CFU/ml | MIC (Candida parapsilosis [12]): 2 µg/mL (≈ 1.75 µM) | MIC (Nakaseomyces glabratus [13]): 0.03 µg/mL (≈ 0.0263 µM) | log reduction (Candida parapsilosis [14]): 3.42 log CFU/ml | Activity (Nakaseomyces glabratus [15]): Active | log reduction (Pichia kudriavzevii [16]): 2.21 log CFU/ml | MIC90 (Candida tropicalis): 0.06 µg/mL (≈ 0.0526 µM) | MIC (Candida parapsilosis [17]): 2 µg/mL (≈ 1.75 µM) | MIC90 (Nakaseomyces glabratus [18]): 0.06 µg/mL (≈ 0.0526 µM) | Time (Pichia kudriavzevii [19]): >=12 hr | log reduction (Candida parapsilosis [20]): 3.47 log CFU/ml | Activity (Candida parapsilosis [21]): Active | Activity (Candida albicans [22]): Active
